Structures can show the parent of a compound that is named as a salt.
tested on: Thoracic aorta; test: Ratio of IC50 for prazosin to IC50 for compound in noradrenaline-contracted Wister rat thoracic aorta rings; assay type: functional

First: COc1ccccc1N1CCN(CCC(=O)NNc2nncc3ccccc23)CC1
Second: CN1CCN(CC(=O)NNc2nncc3ccccc23)CC1
The “Ratio IC50” value of the first is higher: 5 for the first, 3 for the second.

tested on: Thoracic aorta; test: Vasorelaxant activity in Wister rat thoracic aorta rings assessed as reduction in maximal noradrenaline-induced spasms; assay type: functional, tissue-based
Outline: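 Aortic preparations equilibrated for 2 h at 2 g resting tension. Contraction to norepinephrine hydrochloride (10^-6 M) was recorded before and after exposure to increasing concentrations of compound. Compounds came from a 0.01 M DMSO stock. Vehicle controls used DMSO alone at matching concentrations.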

Going from `O=C(CN1CCN(c2ccccc2)CC1)NNc1nncc2ccccc12` to `O=C(CCN1CCN(c2ccccc2)CC1)NNc1nncc2ccccc12`, the IC50 falls from 560 µM to 270 µM (2.1-fold). The second is the more potent here.

Compared with `CN1CCN(CCC(=O)NNc2nncc3ccccc23)CC1`, `CN1CCN(CC(=O)NNc2nncc3ccccc23)CC1` is 2.2-fold lower in IC50: 360 µM for the first, 160 µM for the second.

`O=C(CN1CCOCC1)NNc1nncc2ccccc12` and `O=C(CCN1CCOCC1)NNc1nncc2ccccc12` are within 1.5-fold of each other in IC50: 430 µM for the first, 580 µM for the second.

`O=C(CCn1ccnc1)NNc1nncc2ccccc12` and `O=C(Cn1ccnc1)NNc1nncc2ccccc12` are within 1.5-fold of each other in IC50: 810 µM for the first, 610 µM for the second.

Going from `O=C(CCN1CCN(c2ccc(Cl)cc2)CC1)NNc1nncc2ccccc12` to `O=C(CN1CCN(c2ccc(Cl)cc2)CC1)NNc1nncc2ccccc12`, the IC50 falls from 700 µM to 450 µM (1.6-fold). The second is the more potent here.

Compared with `COc1ccccc1N1CCN(CCC(=O)NNc2nncc3ccccc23)CC1`, `COc1ccccc1N1CCN(CC(=O)NNc2nncc3ccccc23)CC1` is 5.5-fold higher in IC50: 100 µM for the first, 550 µM for the second. The first is the more potent here.

`O=C(CN1CCN(c2cccc(C(F)(F)F)c2)CC1)NNc1nncc2ccccc12` and `O=C(CCN1CCN(c2cccc(C(F)(F)F)c2)CC1)NNc1nncc2ccccc12` are within 1.5-fold of each other in IC50: 410 µM for the first, 500 µM for the second.

Going from `COc1cc2nc(N3CCN(C(=O)c4ccco4)CC3)nc(N)c2cc1OC` [PRAZOSIN HYDROCHLORIDE] to `CCOC(=O)N1CCN(CC(=O)NNc2nncc3ccccc23)CC1`, the IC50 rises from 480 µM to over 1000 µM. The first is the more potent here.

`CCOC(=O)N1CCN(CCC(=O)NNc2nncc3ccccc23)CC1` showed an IC50 of over 1000 µM.
